Among the data in PubChem BioAssay AID588823 (The Scripps Research Institute Molecular Screening Center, 2011) are outcome, anti-target count and inhibition values, retold here.

Active and inactive are the calls of the source.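 How the source made its calls: active means at least 50% inhibition of the target enzyme pPAFAH in mouse brain after oral dosing, with fewer than two other serine hydrolases also hit; inactive means weaker pPAFAH inhibition or two or more other hydrolases hit.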

Assay in all cases: in vivo serine hydrolase selectivity, brain membranes – fluorescence, gel-based ABPP, mouse, in vivo study, late-stage follow-up (AID 588823)
For one test, the system named is Anti-targets. To be noted: mouse brain membrane proteome, oral dosing, FP-Rh probe. The essentials:
(§1)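 Test system: Brain membrane proteome from orally dosed wild-type mice | Amount: 1 mg/mL membrane protein | Times: Brain harvest 4 h post-dose, probe labelling 30 min, 37 °C | Read-out basis: Percent inhibition from band integrated optical density versus vehicle, background-corrected | Compound dosing: 50 mg/kg orally in PEG300 | Signal: SDS-PAGE in-gel fluorescence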

The subject of the next test is CES1. To be noted: mouse brain membrane proteome, oral dosing, stronger effect = higher value, dose or concentration not given here. In short, it runs like this:
as §1

The test system of a further test is pPAFAH. To be noted: mouse brain membrane proteome, oral dosing, stronger effect = higher value, dose or concentration not given here. The essentials: as §1

Take `Cc1cc(N2CCN(C(=O)Oc3ccc(-c4ccccc4)cn3)CC2)c2ccccc2n1`: in the test on Anti-targets, the outcome was inactive. This compound came in with an anti-target count with Anti-targets (number of FP-Rh anti-targets, stronger effect = lower value) of 0. Besides, the inhibition in the test with CES1 was 90%; with pPAFAH, 95.5%.

One may read the inhibition as the share of the control response that was lost under treatment.
